Rows were chosen to be rich in hits. Some 2.6% of all compounds tested hit in one or more screens of this group.
E-sel inducer – E-selectin induction on HUVECs | P16581 | HUVEC E-selectin immunofluorescence imaging; normalized: neutral wells 0, TNF-alpha wells 100 | activation, % at 7.58 µM | actives 0.37% (n = 260,000);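 active = mean E-selectin-positive cell signal at least 10% of the positive control, reached in at least 60% of replicates, without over 20% cell loss; inconclusive = no rule given, readout overlaps actives, possibly toxicity-flagged; inactive = the rest, including those meeting only one limit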
Target sequence (P16581 whole entry, looked up): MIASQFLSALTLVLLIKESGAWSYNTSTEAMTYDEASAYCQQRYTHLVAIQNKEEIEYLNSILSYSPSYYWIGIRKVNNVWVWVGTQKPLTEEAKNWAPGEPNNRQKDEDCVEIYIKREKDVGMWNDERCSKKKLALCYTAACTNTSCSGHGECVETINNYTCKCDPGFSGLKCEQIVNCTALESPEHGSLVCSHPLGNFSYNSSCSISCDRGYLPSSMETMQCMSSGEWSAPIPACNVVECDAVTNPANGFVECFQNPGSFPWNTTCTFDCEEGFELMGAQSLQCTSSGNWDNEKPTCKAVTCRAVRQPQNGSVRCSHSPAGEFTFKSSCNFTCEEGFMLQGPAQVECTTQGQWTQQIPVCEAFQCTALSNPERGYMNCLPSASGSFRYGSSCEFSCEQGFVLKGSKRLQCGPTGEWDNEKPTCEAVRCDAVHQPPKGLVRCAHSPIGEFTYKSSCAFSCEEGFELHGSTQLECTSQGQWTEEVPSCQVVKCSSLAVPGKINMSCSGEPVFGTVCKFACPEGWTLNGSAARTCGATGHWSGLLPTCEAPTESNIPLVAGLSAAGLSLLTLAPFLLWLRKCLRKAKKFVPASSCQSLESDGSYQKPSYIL
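Test system – human umbilical vein endothelial cells (HUVEC), E-selectin induction · Input – 3,000 HUVEC seeded per well · Buffer or medium – EGM-2, gelatin · Compound dosing – single-point compound dose · Detection – immunofluorescence imaging · Measure – percent E-selectin-positive cells · Controls – TNF-alpha high, DMSO low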
GSIS activator – GLuc luminescence reporter in INS-1E cells, primary screen for activators of glucose-dependent secretion of insulin; actives 0.61% (n = 370,000); activation, % at 16.6 µM; AID 743287; INS-1E GLuc reporter insulin secretion, 2-3 h;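 active = lowest replicate activation of at least 40%, so every replicate reaches that level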;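 also: 0% = median of neutral control wells and 100% = median of IBMX positive control wells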
F508del corr – correctors of CFTR F508del function in bronchial epithelial cells. CFBE cells, YFP halide quenching; stimulated with forskolin plus potentiator P3; % fluorescence drop versus neutral controls. activity (quench increase), % at 7.58 µM. actives 0.36% (n = 350,000). AID 720511;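 active = mean added fluorescence quench of at least 8% versus neutral control, with both replicates also reaching 8%; inconclusive = only one of the mean or replicate conditions met; inactive = mean below 8% and not both replicates reaching 8%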;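 also: cells transiently co-express mutant CFTR-F508del with the halide-sensitive YFP; corrector assay measuring rescue of mutant channel to the surface after 24 h compound exposure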
ERAP1 HTS inh – blocks human ERAP1 aminopeptidase activity | Q9NZ08 | recombinant ERAP1, Leu-AMC fluorescence, 60 min | inhibition, % at 10.7 µM | actives 0.15% (n = 340,000);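 active = mean replicate inhibition of at least 30%, or all replicates individually reaching that 30% level; inactive = mean below 30% and not every replicate reaching it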;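 also: 0% = neutral control wells and 100% = L-leucinethiol positive control wells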
DENV2 CPE – inhibitors of DENV2 cytopathic effect. CPE inhibition, % at 9.99 µM. actives 1.7% (n = 350,000). DENV2-infected cells, cytopathic effect rescue, plate reader; in the data active = CPE inhibition above about 20%, passing the limit was not always enough; inconclusive = no clear call, values can overlap the other calls; tested in BHK-21 cells;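 also: 0% = median of neutral control wells and 100% = median of positive control wells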
miR-122 sensor – blocks miR-122 activity in Huh7 sensor cells | Huh7 miR-122 Renilla luciferase sensor, 48 h; neutral wells = 0, positive control = 100 | activation (reporter increase), % at 12.5 µM | actives 0.3% (n = 340,000) | AID 602342;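 active = mean replicate activation score at least 90 and every replicate individually at or above 90; inconclusive = only one of the two criteria met; inactive = neither criterion met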;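 also: higher luciferase means less miR-122 activity so hits act as miR-122 inhibitors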
Active calls of the source: *; ? = inconclusive; · = no result shown; ! = not confirmed by another sample; [ ] = remark or other dose.

SMILES | E-sel inducer | GSIS activator | F508del corr | ERAP1 HTS inh | DENV2 CPE | miR-122 sensor
O=C(NC1CCN(Cc2ccccc2)C1)c1cccc(S(=O)(=O)N2CCOCC2)c1 (stereo unspecified) | 0 | 9 | 1 | -2 | -4 | ·
COCCNC(=O)C1(C)CCN(C(=O)Cc2ccc(OC)c(OC)c2)C1 (stereo unspecified) | 0 | 8 | -3 | -6 | 22* | 4
COC(=O)c1ccccc1NC(=O)N1c2ccccc2CC1C (stereo unspecified) | · | 8 | · | 2 | · | -2
NC(COCc1ccccc1)c1csc(Nc2ccc(C(F)(F)F)cn2)n1 (stereo unspecified) | 0 | 254 | -1 | 6 | -5 | ·
Nc1ccn([C@@H]2O[C@H](CO)[C@@H](O)[C@H]2O)c(=O)n1 | 0 | · | 4 | -2 | -9 | -5
NC1=NC[C@H](Cc2ccccc2)N1CCCCC1CCCCC1 | · | 470* | -1 | 8 | -10 | ·
CCNC(=O)NC(=O)C(C)OC(=O)c1oc2ccccc2c1CSC1CCCCC1 (stereo unspecified) | · | 108* | · | · | · | -5
COc1ccc(C(C)=NNC(=O)c2cccc(S(=O)(=O)N3CCCC3)c2)cc1 | 0 | -8 | 3 | 0 | 9 | ·
O=C(Nc1cc(S(=O)(=O)N2CCOCC2)ccc1Cl)C(=O)c1c(-c2ccccc2)cc2ccccn12 | · | · | · | · | · | 155*
Cc1ccc(S(=O)(=O)N(C)C[C@@H]2Oc3ccc(NC(=O)NC4CCCCC4)cc3CC(=O)N([C@@H](C)CO)C[C@@H]2C)cc1 | 2 | -22 | 1 | 0 | 35* | -7[16.7 µM]
O=C(CSc1nnc2ccc(-c3ccc(F)cc3)nn12)N1CCCC1 | 1 | 12 | -2 | 34* | 5 | ·
C[C@@H]1CN([C@H](C)CO)C(=O)c2cccc(NC(=O)c3cnccn3)c2O[C@@H]1CN(C)Cc1ccc(C(F)(F)F)cc1 | · | -10 | 4 | -1 | 4 | 1[16.7 µM]
C[C@H]1CN([C@@H](C)CO)C(=O)c2cccc(NS(=O)(=O)c3cccs3)c2O[C@@H]1CN(C)Cc1ccncc1 | 1 | -6 | 0 | -4 | 10 | 12[16.7 µM]
COc1cccc(S(=O)(=O)Nc2ccc3c(c2)C(=O)N(C)C[C@@H](OC)[C@@H](C)CN(C(=O)Cc2cccnc2)[C@H](C)CO3)c1 | 0 | 9 | 1 | 1 | 52* | ·
CCCN1C[C@H](C)[C@@H](OC)CN(C)C(=O)c2ccc(NC(=O)c3ccccc3F)cc2OC[C@@H]1C | 0 | -6 | 1 | 0 | -4 | ·
Cc1noc(C)c1NC(=O)N(C)C[C@H]1Oc2c(NC(=O)c3cnccn3)cccc2C(=O)N([C@H](C)CO)C[C@@H]1C | 0 | 20 | -3 | 1 | -5 | -7[16.7 µM]
CSCC[C@H](NC(=O)OC(C)(C)C)C(=O)N1CCC(C(=O)N[C@@H](C)C(=O)NCc2ccc(F)cc2)CC1 | · | 2 | -2 | -5 | 36* | 2
CCN(CC)CCN(C(=O)Cn1nnc(-c2ccc(C)o2)n1)C(C(=O)NC(C)(C)C)c1cccs1 (stereo unspecified) | 128* | -2 | 1 | -3 | -4 | 1
C/C=C/c1ccc(C2[C@@H]3CN(C(=O)Nc4ccc5c(c4)OCO5)C[C@H]2N3)cc1 (stereo partly specified) | 0 | -3 | -2 | · | 27*! | ·
c1ccc2c(NCC3CCCO3)nc(N3CCCCC3)nc2c1 (stereo unspecified) | 0 | 45* | -2 | · | 9 | -6
C[C@H](CO)N1C[C@H](C)[C@@H](CN(C)S(=O)(=O)c2ccccc2)OCCCC[C@H](C)Oc2ccc(NC(=O)Nc3ccc(F)cc3)cc2C1=O | 0 | -5 | -1 | 1 | 52* | -3[16.7 µM]
Cc1nc2ccc(NC(=O)NC(=O)c3c(Cl)cccc3Cl)cc2o1 | 64* | 9 | -2 | · | -3 | ·
CCc1ccccc1NS(=O)(=O)c1ccc(OC)c2ncccc12 | 1 | 7 | 0 | -2 | 7 | 84
C[C@H](CO)N1C[C@H](C)[C@H](CN(C)C(=O)NC2CCCCC2)Oc2ncc(-c3cc4ccccc4o3)cc2C1=O | 0 | -20 | 8.7* | -1 | -4 | -3[16.7 µM]
N#C[C@H]1[C@H](c2ccc(-c3cccc(F)c3)cc2)[C@@H](CO)N1c1nc(-c2ccccc2)cs1 | 0 | 4 | -2 | -8 | 38* | ·
SMILES | E-sel inducer | GSIS activator | F508del corr | ERAP1 HTS inh | DENV2 CPE | miR-122 sensor
C[C@@]12C(=O)Nc3ccc(Cl)cc3C(=O)N1[C@H]1c3cc(Cl)ccc3OC[C@@H]1[C@@H]2c1ccccc1 | 0 | · | -1 | 1 | · | -9
C[C@H](NC(=O)C[C@@H]1CC[C@@H]2[C@H](COC[C@H](O)CN2C(=O)Nc2cc(Cl)cc(Cl)c2)O1)c1ccccc1 | 0 | -12 | 3 | 0 | 4 | -3[16.7 µM]
COC(=O)COc1ccc(C)cc1-n1nc2ccccc2n1 | 2 | 48* | -1 | 4 | 1 | 9
CCCCCC(=O)N1C[C@H](n2cc(COC(=O)c3ccccc3)nn2)[C@@H](O)C[C@@H]1c1ccc(C)cc1 | 0 | -20 | 4 | 3 | -15 | -3
O=C1CCC(C(=O)OCC(=O)Nc2ccccc2Br)=NN1 | 0 | · | 4 | -2 | ? | 0
O=[N+]([O-])c1ccccc1N/N=C1\CC2CC=CC12 (stereo unspecified) | 2 | 7 | 0 | -5 | 30* | ·
C[C@H](CO)N1C[C@H](C)[C@@H](CN(C)Cc2ccccc2)Oc2c(NS(C)(=O)=O)cccc2C1=O | 0 | 6 | 5 | 0 | 39*! | 52[16.7 µM]
C[C@@H]1CCCCO[C@H](CN(C)S(=O)(=O)c2ccccc2)[C@H](C)CN([C@@H](C)CO)C(=O)c2cc(NC(=O)Nc3ccc(F)cc3)ccc2O1 | 0 | -4 | 1 | 0 | -12 | 1[16.7 µM]
C[C@H]1CN([C@@H](C)CO)C(=O)c2cccc(NC(=O)c3nc4ccccc4s3)c2O[C@@H]1CN(C)C(=O)NC1CCCCC1 | -1 | -2 | -2 | 1 | 0 | 6[16.7 µM]
CCOc1ccc(OCCCC(=O)Nc2cc(Cl)ccc2-n2cncn2)cc1 | 0 | -37 | 0 | -1 | 10 | ·
CC1CCCCC1NC(=S)Nc1ccc(SC(F)F)cc1 (stereo unspecified) | · | · | · | · | · | 115*
COC(=O)C1=C(C)N(Cc2cccc(C(F)(F)F)c2)C(=NCc2ccc(OC)cc2)NC1c1ccc(F)cc1 (stereo unspecified) | 0 | 285* | 1 | 4 | 2 | ·
Nc1ccn([C@@H]2O[C@H](C(=O)NCc3ccc4c(c3)OCO4)[C@@H](O)[C@H]2O)c(=O)n1 | 0 | 20 | 1 | · | -3 | 3
CCCCC1CCC(C(=O)OC(C)C(=O)Nc2ccc(NC(C)=O)cc2)CC1 (stereo unspecified) | 0 | 11 | 1 | 75* | ? | 4
C=CCN1C(=O)/C(=C2/Sc3ccccc3N2CC)SC1=S | · | -1 | -5 | 0 | ? | -2
CN(C)C(=O)c1cccc(-c2ccc([C@H]3[C@@H](CO)N(C(=O)C4CCCC4)[C@H]3C#N)cc2)c1 | 0 | -14 | -4 | 0 | 13 | ·
C[C@H](O)C#Cc1cnc2c(c1)C(=O)N([C@@H](C)CO)C[C@@H](C)[C@@H](CN(C)C(=O)Nc1ccc(F)cc1)O2 | 0 | 13 | 0 | 0 | -1 | -2[16.7 µM]
CC1=CC(=O)C2=C(C)CCC3C(C)C(=O)OC3C12 (stereo unspecified) | · | · | 0 | 0 | 22* | -1
O=C(Nc1cc(F)ccc1F)N1CC(=O)N2[C@@H](CO)[C@H](c3ccc(-c4cccnc4)cc3)[C@@H]2C1 | 1 | 18 | 2 | 0 | 2 | ·
CCc1cc(=O)oc2cc(OCC(=O)NC3CC(C)(C)NC(C)(C)C3)ccc12 | · | 17 | -1 | -5 | 36* | -6

High-throughput results from PubChem BioAssay.
